Assay results: ChEMBL document CHEMBL2424619, “Small-molecule ligands of methyl-lysine binding proteins: optimization of selectivity for L3MBTL3” (J Med Chem, 2013)
pIC50: −log10 of the molar value.

Assays:
[1] = biological target: T1, Muscarinic acetylcholine receptor M1 (Homo sapiens) (UniProt P11229); experiment: Antagonist activity at muscarinic M1 receptor (unknown origin) expressed in HEK293T cells assessed as inhibition of UNC1679 calcium mobilization at 30 uM; format: functional, cell-based; conditions: HEK-293T
T1 sequence (whole entry): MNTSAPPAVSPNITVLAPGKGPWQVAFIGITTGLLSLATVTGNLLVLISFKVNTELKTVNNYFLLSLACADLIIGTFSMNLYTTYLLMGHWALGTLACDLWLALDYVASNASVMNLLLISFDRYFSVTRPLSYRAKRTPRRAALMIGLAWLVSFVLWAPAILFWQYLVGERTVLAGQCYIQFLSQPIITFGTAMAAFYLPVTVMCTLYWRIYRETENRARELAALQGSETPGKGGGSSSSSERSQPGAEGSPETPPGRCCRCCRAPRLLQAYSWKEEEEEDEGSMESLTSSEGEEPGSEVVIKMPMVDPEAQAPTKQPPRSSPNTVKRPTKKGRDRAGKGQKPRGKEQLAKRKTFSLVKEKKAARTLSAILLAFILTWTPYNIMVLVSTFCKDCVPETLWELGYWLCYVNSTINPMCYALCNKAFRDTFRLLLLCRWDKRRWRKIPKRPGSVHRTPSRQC
Outline: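 Test compound assayed for M1 antagonism at one concentration, 30 μM, scored as percent inhibition.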

[2] = biological target: T2, Muscarinic acetylcholine receptor M1 (Homo sapiens, UniProt P11229); experiment: Antagonist activity at muscarinic M1 receptor (unknown origin) expressed in HEK293T cells assessed as inhibition of UNC1679 calcium mobilization; format: functional, cell-based, HEK-293T
T2 sequence (P11229 whole entry): T1 sequence (whole entry)

| inhibition [1] [%] | Compound | pIC50 [2] |
| --- | --- | --- |
| < 20 | CCN1Cc2ccc(NC(=O)c3ccc(C(=O)N4CCC(C5CCCN5)CC4)cc3)cc2C1 (configuration not stated) | – |
| – | O=C(c1ccc(C(=O)N2CCC(N3CCCC3)CC2)c(Nc2ccccc2)c1)N1CCC(N2CCCC2)CC1 | 5.46 |
